# T cruzi growth-1 = T. cruzi intracellular proliferation inhibitors, primary screen, cell-based, beta-gal Tulahuen parasites, NIH3T3 host, luminescence | inhibition, % at 8.34 µM | T. cruzi beta-gal in NIH3T3, GalScreen luminescence, 90 h | actives 5.9% (n = 77,000);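 active means mean inhibition above about 93%, with at least 55% of replicates each passing it, limit read from the data, passing the limit was not always enough; inconclusive means only one of those two conditions holds; inactive means neither condition holds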
# IDH1 mut inh = inhibitors of IDH1 R132H reductase, primary screen, biochemical, plate reader, single point; Isocitrate dehydrogenase [NADP] cytoplasmic (Homo sapiens), O75874; diaphorase/resazurin fluorescence, 60 min; inhibition, % at 10 µM; actives 0.18% (n = 70,000); AID 624101, 2012; in the data active means inhibition above about 34%; inconclusive means no clear call, values can overlap the other calls; inactive means below about 11%
# KDM4C inh = inhibitors of GASC-1 (KDM4C) histone demethylase, primary screen, biochemical, single concentration HTS; actives 0.15% (n = 96,000); Lysine-specific demethylase 4C (Homo sapiens), Q9H3R0; GST-KDM4C 2-372, H3K9me3 peptide, LANCE TR-FRET; AID 720574, 2013; inhibition, % at 12.5 µM;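 active means mean replicate inhibition above about 25%, with at least 55% of replicates also reaching it, limit read from the data, passing the limit was not always enough; inconclusive means only one of those two conditions met; inactive means neither condition met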
# Target sequence (Q9H3R0 2-372 limits assumed): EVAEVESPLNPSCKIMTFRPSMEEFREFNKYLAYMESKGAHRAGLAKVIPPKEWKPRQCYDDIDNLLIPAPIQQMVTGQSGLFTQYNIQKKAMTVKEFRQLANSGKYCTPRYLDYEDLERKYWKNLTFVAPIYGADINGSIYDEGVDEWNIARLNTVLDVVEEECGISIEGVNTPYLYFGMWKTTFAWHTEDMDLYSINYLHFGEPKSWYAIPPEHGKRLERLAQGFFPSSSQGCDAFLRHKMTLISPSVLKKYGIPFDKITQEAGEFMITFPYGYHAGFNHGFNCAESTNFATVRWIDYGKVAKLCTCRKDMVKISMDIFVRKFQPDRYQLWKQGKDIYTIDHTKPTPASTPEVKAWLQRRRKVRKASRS
#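 material = GST-tagged GASC-1 (JMJD2C) catalytic fragment, aa 2-372 | amount = enzyme final amount 10 nM | medium = HEPES buffer, pH 7.5, plus ascorbate | also added = H3K9me3 peptide substrate, Fe(II), 2-oxoglutarate | dosing = single dose | times = 30 min demethylation and 1 h detection at room temperature | detection = LANCE TR-FRET | read-out basis = Fall in 671/618 emission ratio as inhibition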
# T cruzi growth-2 = T. cruzi intracellular proliferation inhibitors, confirmation, cell-based, NIH3T3 host, beta-gal parasite, luminescence, cherry-pick; shares compounds with T cruzi growth-1; T. cruzi beta-gal in NIH3T3, GalScreen luminescence, 90 h; inhibition, % at 8.35 µM; actives 72% (n = 5,600); AID 651739, 2012;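 active means mean replicate inhibition above about 95% and at least 55% of replicates individually reaching it, limit read from the data; inconclusive means only one of the two criteria is met; inactive means neither criterion is met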
# T cruzi growth-3 = inhibitors of intracellular T. cruzi replication, confirmation, NIH3T3 host cells, beta-gal parasites, cherry-pick, set 2; shares compounds with T cruzi growth-1; T. cruzi beta-gal in NIH3T3, GalScreen luminescence, 90 h; inhibition, % at 2.09 µM; actives 21% (n = 5,600); AID 651740, 2012;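 active means mean inhibition above about 95%, with at least 55% of replicates also reaching it, limit read from the data; inconclusive means meets just one of the two conditions; inactive means meets neither condition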
# NIH3T3 tox = cytotoxicity in mouse NIH/3T3 fibroblasts, confirmation, cytotoxicity control for T. cruzi proliferation inhibitor project, cell-based, cherry-pick, single point; shares compounds with T cruzi growth-1; NIH/3T3 viability, CellTiter-Glo ATP luminescence, 90 h; cytotoxicity (signal decrease), % at 8.35 µM; actives 14% (n = 5,600); AID 651742, 2012;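 active means mean signal decrease across replicates above about 35% based on untreated-well scatter, with enough replicates individually passing, limit read from the data; inconclusive means no rule stated though some were filed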
# 3T3 cytotox 2 = NIH/3T3 fibroblast cytotoxicity, confirmation, cytotoxicity control, cell-based, cherry-pick, single point, set 2. actives 56% (n = 5,600). NIH/3T3 viability, CellTiter-Glo ATP luminescence, 90 h. shares compounds with T cruzi growth-1. inhibition, % at 24.9 µM;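 active means mean loss of cell viability signal at or above a set limit, and enough replicates individually reaching it; inconclusive means meets only the mean limit or only the replicate share; inactive means meets neither condition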
# Numbers stand for hits; . = inactive; ? = inconclusive; / = no result given. Many of the other results were omitted from the sample, so hits are more common in it than they were.
SMILES,T cruzi growth-1,IDH1 mut inh,KDM4C inh,others
Cc1ccc(NC(=O)CSc2nccc(C)n2)cc1,/,.,/,
CC(C)(C)[S@](=O)N1Cc2cc(C(=O)NCc3ccncc3)nc(-c3cccc(-c4ccc(C#N)cc4)c3)c2[C@@H]1CCO,99.4,.,.,T cruzi growth-2=102.7;T cruzi growth-3=.;NIH3T3 tox=.;3T3 cytotox 2=?
C/C=C/c1ccc2c(c1)O[C@H](CN(C)Cc1cccnc1)[C@H](C)CN([C@@H](C)CO)S2(=O)=O,?,.,.,T cruzi growth-2=.;T cruzi growth-3=.;NIH3T3 tox=.;3T3 cytotox 2=.
C[C@@H]1CN([C@H](C)CO)S(=O)(=O)c2ccc(C#CC3CCCC3)cc2O[C@@H]1CN(C)S(C)(=O)=O,.,/,.,
O=C(CSc1nnc(-c2cccs2)n1-c1ccc(Cl)cc1)c1ccc(Cl)cc1,/,.,/,
CN(C)C(=O)C[C@H]1C[C@H]2c3cc(NC(=O)Nc4ccccc4F)ccc3O[C@H]2[C@H](CO)O1,.,.,.,
Cc1ccc(S(=O)(=O)Nc2ccc3c(c2)C(=O)N([C@H](C)CO)C[C@H](C)[C@H](CN(C)S(=O)(=O)c2c(C)noc2C)OCCCC[C@@H](C)O3)cc1,.,/,.,
C[C@H]1CN([C@@H](C)CO)S(=O)(=O)c2ccc(-c3ccc(C#N)cc3)cc2O[C@@H]1CN(C)C(=O)Nc1cc(F)ccc1F,108.1,.,.,T cruzi growth-2=.;T cruzi growth-3=.;NIH3T3 tox=.;3T3 cytotox 2=75.5
Cc1cccc(-c2ccc([C@H]3[C@H](CO)N4CCCCN(C(=O)c5ccncc5)C[C@@H]34)cc2)c1,.,/,.,
C[C@@H]1CN([C@@H](C)CO)S(=O)(=O)c2ccc(C#CCN(C)C)cc2O[C@@H]1CN(C)Cc1ccncc1,.,.,.,
O=C(Nc1ccccc1F)N1CCCCN2[C@H](CO)[C@H](c3ccc(C#Cc4ccccc4)cc3)[C@@H]2C1,.,/,.,
COc1ccc([C@@H]2Oc3c(OC)cc(CCCO)cc3[C@H]2CO)cc1OC,/,.,/,
O=C(Nc1ccccc1F)N1CCCCN2[C@@H](CO)[C@@H](c3ccc(C4=CCCC4)cc3)[C@@H]2C1,.,/,.,
Cc1ccc(S(=O)(=O)Nc2ccc3c(c2)C(=O)N([C@H](C)CO)C[C@@H](C)[C@@H](CN(C)Cc2ccc(Cl)c(Cl)c2)O3)cc1,?,.,.,T cruzi growth-2=95.0;T cruzi growth-3=.;NIH3T3 tox=64.7;3T3 cytotox 2=105.5
CC1(C)CC(n2c(SCC(=O)c3ccc(Br)cc3)nc3ccccc3c2=O)CCO1 (stereo unspecified),/,.,/,
COC(=O)[C@H]1[C@H](CO)[C@H]2Cn3c(ccc(/C=C/c4ccccc4)c3=O)[C@H]2N1C(=O)c1cnccn1,101,/,.,T cruzi growth-2=.;T cruzi growth-3=.;NIH3T3 tox=.;3T3 cytotox 2=40
CC(C)C#Cc1ccc2c(c1)O[C@H](CN(C)Cc1cccnc1)[C@@H](C)CN([C@H](C)CO)S2(=O)=O,107.1,.,.,T cruzi growth-2=107.7;T cruzi growth-3=103.7;NIH3T3 tox=.;3T3 cytotox 2=101.8
COC(=O)CCCCCCC(=O)N/N=C/c1ccc(Br)s1,/,.,/,
CC1CCC2(CC1)Oc1ccccc1C1CC(c3ccco3)=NN12 (stereo unspecified),/,.,/,
Cc1ccc(NC(=O)CSC2CC(=O)N(c3ccc(Br)cc3)C2=O)cc1Cl (stereo unspecified),/,.,/,
COc1ccc(NC(=O)CN(c2ccccc2Br)S(C)(=O)=O)cc1OC,/,.,/,
O=C(NC1CCC1)[C@H]1[C@H](CO)[C@H]2Cn3c(ccc(/C=C/c4ccccc4)c3=O)[C@H]2N1Cc1ccncc1,.,/,.,

# Bioassay records as filed in PubChem.
